From ChEMBL document CHEMBL2331188, “Synthesis and biochemical activities of antiproliferative amino acid and phosphate derivatives of microtubule-disrupting β-lactam combretastatins” (Eur J Med Chem, 2013) come the findings set out here.

Data set [1] deals with MCF7. Briefly: Antiproliferative activity against human MCF7 cells assessed as inhibition of cell growth after 72 hrs by MTT assay. The class given is functional, cell-based. The following applies: MCF7, 72 h. The procedure, abridged:
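MCF-7 cells in MEM with 10% FBS, 2 mM L-glutamine, penicillin/streptomycin and 1% non-essential amino acids. Seeded at 2.5 × 10⁴ cells/mL, grown 24 h at 37 °C, then dosed from ethanol stocks over 1 nM–100 µM for 72 h; vehicle was ethanol 1% v/v. Read-out was MTT at 1 mg/mL for 2 h, solubilised in DMSO, absorbance relative to control as 100% viability. Triplicate; mean ± S.E.M of at least three experiments.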
A general note: Tetrazolium dyes change colour on reduction, which living cells bring about.

A short description of data set [2]: Half life in human plasma at pH 4 to 9. The class given is ADME, cell-free.
For data set [3], the species on record is Bos taurus. Put plainly: Inhibition of bovine brain tubulin polymerization at 10 uM measured every 30s for 60 mins by spectrophotometric analysis.
The subject of data set [4] is MCF7. Put plainly: Induction of microtubule depolymerization in human MCF7 cells assessed as complete loss of microtubule formation at 100 nM after 16 hrs by immunofluorescence analysis. The data set is classed as cell-based. The method, boiled down: (§1)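 MCF-7 cells seeded at 1 × 10⁵ per well on chamber slides and treated 16 h; vehicle was 1% ethanol v/v. Fixed in methanol at −20 °C for 30 min and blocked in 5% BSA/PBST. Stained with anti-α-tubulin DM1A (1:20) and then FITC anti-mouse (1:100), each 1 h at room temperature, with DAPI counterstain. Imaged by confocal microscopy; three separate experiments.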

A short description of data set [5]: Aqueous solubility of the compound after 24 hrs by HPLC analysis. The data set is classed as physicochemical. The settings on record: aqueous medium. The method, boiled down: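 Compound was shaken in water at 300 shakes/min for 24 h, then filtered. The filtrate was quantified by HPLC on a C18 column with acetonitrile/water 70:30 at 1 mL/min, detection at 254 nm. The value is the maximum of n = 3.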

Data set [6] concerns MCF7. Briefly: Induction of cell cycle arrest in human MCF7 cells assessed as accumulation of cells in sub-G1 phase at 100 nM after 48 hrs by propidium iodide staining based flow cytometry. The class given is functional. The procedure, abridged: (§2)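 MCF-7 cells seeded at 1 × 10⁵ cells/cm³ and treated after 24 h for 48 h; vehicle was 1% ethanol v/v. Cells were fixed in 70% ethanol:PBS overnight at −20 °C, then stained with RNase 0.5 mg/mL and propidium iodide 0.15 mg/mL for 30 min at 37 °C. Analysed by flow cytometry, at least 10,000 gated cells, sub-diploid counted as sub-G1. Mean ± SEM of at least three experiments; one-way ANOVA with Bonferroni test.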

Data set [7] concerns MCF7. Put plainly: Induction of cell cycle arrest in human MCF7 cells assessed as accumulation of cells in G2/M phase at 100 nM after 48 hrs by propidium iodide staining based flow cytometry. The data set is classed as functional. The procedure, abridged: as §2
On the technique in general: A flow cytometer gives signals particle by particle.

The test system of data set [8] is MCF7. Briefly: Induction of mitotic catastrophe in human MCF7 cells at 100 nM after 16 hrs by immunofluorescence analysis. The class given is functional, cell-based. The procedure, abridged:
as §1

The species entered for data set [9] is Bos taurus. Briefly: Inhibition of bovine brain tubulin polymerization measured every 30s for 60 mins by spectrophotometric analysis.
The nature of data set [10]: Inhibition of bovine brain tubulin polymerization measured every 30s for 30 mins by spectrophotometric analysis. More on the design: species or system Bos taurus.
Data set [11] relates to MCF7. Put plainly: Induction of cell cycle arrest in human MCF7 cells assessed as accumulation of cells in sub-G1 phase at 1 uM after 48 hrs by propidium iodide staining based flow cytometry. The data set is classed as functional. The procedure, abridged: as §2
Data set [12] relates to MCF7. Briefly: Induction of mitotic catastrophe in human MCF7 cells at 1 uM after 16 hrs by immunofluorescence analysis. The data set is classed as functional, cell-based. The method, boiled down:
as §1

The subject of data set [13] is MCF7. Briefly: Induction of cell cycle arrest in human MCF7 cells assessed as accumulation of cells in G2/M phase at 1 uM after 48 hrs by propidium iodide staining based flow cytometry. The data set is classed as functional. The procedure, abridged:
as §2

For data set [14], the system named is MCF7. Put plainly: Induction of microtubule depolymerization in human MCF7 cells assessed as complete loss of microtubule formation at 1 uM after 16 hrs by immunofluorescence analysis. The data set is classed as cell-based. The method, boiled down:
as §1

Data set [15] is described as follows: Solubility in human plasma. The class given is ADME, cell-free.
Data set [16] is described as follows: Solubility in human plasma at pH 7.2 to 7.5. The data set is classed as ADME, cell-free.
The subject of data set [17] is Colon 26. Briefly: Antiproliferative activity against mouse Colon 26 cells assessed as inhibition of cell growth. The class given is functional, cell-based.

Structures are written as SMILES. Values after ≈ are worked out from the molar mass of the structure shown. Active and inactive are the calls of the source. The calls are words filed in the database; no cut-off is given here.

The IC50 is the concentration needed to halve the response being measured. In general, half-life refers to the time in which the quantity being followed falls by half. A high value points to slow loss. In general, solubility refers to the concentration that dissolves in the medium under given conditions. Low values mean a poorly soluble substance, high ones a readily soluble substance.

Regarding `COc1ccc([C@H]2[C@H](c3ccc(O)cc3)C(=O)N2c2cc(OC)c(OC)c(OC)c2)cc1OP(=O)(O)O`, in data set [1], the IC50 amounted to 22 nM. In data set [2], this molecule had a half-life of more than 24 h. Also, in data set [3], the inhibition result was “inactive”. For the same molecule, the result in data set [4], in [6], in [7] and in data set [8] was Active. The solubility at 24 h in [5] came to 140 µg/mL (≈ 263 µM).

`COc1ccc([C@H]2[C@H](c3ccc(O)cc3)C(=O)N2c2cc(OC)c(OC)c(OC)c2)cc1O`: the half-life in [2] was more than 24 h.

Turning to `COc1ccc([C@H]2[C@H](c3ccccc3)C(=O)N2c2cc(OC)c(OC)c(OC)c2)cc1N`, the half-life in data set [2] is more than 24 h.

On to `COc1ccc([C@H]2[C@H](c3ccc(NC(=O)[C@@H](N)Cc4ccccc4)cc3)C(=O)N2c2cc(OC)c(OC)c(OC)c2)cc1`, for which the results for the IC50 in data set [1] and in data set [10] were 27 nM and 2400 nM, respectively. In addition, the inhibition entry in data set [9] is “Dose-dependent effect”. For the same molecule, the outcome in data set [4], in data set [6], in data set [7] and in data set [8] was Active. The molecule also yielded a solubility at 24 h in data set [5] of 140 µg/mL (≈ 241 µM).

Turning to `COc1ccc([C@H]2[C@H](c3ccc(NC(=O)[C@@H](N)C(C)C)cc3)C(=O)N2c2cc(OC)c(OC)c(OC)c2)cc1`, the half-maximal inhibitory concentration (IC50) in [1] worked out at 50 nM. For the same molecule, the solubility at 24 h in data set [5] is 4 µg/mL (≈ 7.5 µM).

Regarding `COc1ccc([C@H]2[C@H](c3ccccc3)C(=O)N2c2cc(OC)c(OC)c(OC)c2)cc1OP(=O)(O)O`, the 50% inhibitory concentration (IC50) in data set [1] turned out to be 71 nM. The inhibition result in [3] was “inactive”. Further, the concentration in solution in data set [5] (solubility at 24 h) came to 300 µg/mL (≈ 582 µM). Also, the outcome in data set [6] and in [7] was Active.

As to `CC[C@H](C)[C@H](N)C(=O)Nc1cc([C@H]2[C@H](c3ccccc3)C(=O)N2c2cc(OC)c(OC)c(OC)c2)ccc1OC`, the IC50 in data set [1] was 1100 nM. In data set [5], this molecule came in with a solubility at 24 h of 110 µg/mL (≈ 201 µM).

Take `COc1ccc([C@H]2[C@H](c3ccc(NC(=O)[C@H](C)N)cc3)C(=O)N2c2cc(OC)c(OC)c(OC)c2)cc1`: the IC50 in data set [1] worked out at 35 nM.

`COc1ccc([C@H]2[C@H](c3ccccc3)C(=O)N2c2cc(OC)c(OC)c(OC)c2)cc1NC(=O)[C@@H](N)Cc1ccccc1`: the IC50 in data set [1] stood at 1130 nM.

As to `COc1ccc([C@H]2[C@H](c3ccccc3)C(=O)N2c2cc(OC)c(OC)c(OC)c2)cc1NC(=O)CN`, the IC50 in [1] stood at 1100 nM.

Consider `COc1ccc([C@H]2[C@H](c3ccc(NC(=O)[C@@H](N)CCCCN)cc3)C(=O)N2c2cc(OC)c(OC)c(OC)c2)cc1`, for which, in data set [1], the IC50 was found to be 690 nM.

Turning to `COc1ccc([C@H]2[C@H](c3ccccc3)C(=O)N2c2cc(OC)c(OC)c(OC)c2)cc1NC(=O)[C@@H](N)Cc1ccc(O)cc1`, the half-maximal inhibitory concentration (IC50) in data set [1] stood at 740 nM.

Take `COc1ccc([C@H]2[C@H](c3ccccc3)C(=O)N2c2cc(OC)c(OC)c(OC)c2)cc1NC(=O)[C@@H](N)CCCCN`: in data set [1], the half-inhibitory concentration (IC50) came out at 9800 nM.

Regarding `COc1ccc([C@H]2[C@H](c3ccccc3)C(=O)N2c2cc(OC)c(OC)c(OC)c2)cc1NC(=O)[C@@H](N)C(C)C`, the 50% inhibitory concentration (IC50) in [1] is 460 nM; in [10], 5200 nM. Further, the inhibition result in [9] is “Dose-dependent effect”. In addition, the result in [11], in data set [12], in data set [13] and in data set [14] was Active. The half-life in [2] is more than 24 h. In addition, the solubility at 24 h in data set [5] was 110 µg/mL (≈ 206 µM).

Molecule `COc1ccc(/C=C\c2cc(OC)c(OC)c(OC)c2)cc1N` yielded a solubility in [15] of 3300 µg/mL (≈ 10500 µM).

Consider `COc1ccc([C@H]2[C@H](c3cccs3)C(=O)N2c2cc(OC)c(OC)c(OC)c2)cc1OP(=O)(O)O`, for which the IC50 in [1] is 20 nM. The outcome in [4], in [6], in data set [7] and in data set [8] was Active. The molecule also showed a solubility at 24 h in data set [5] of 450 µg/mL (≈ 863 µM).

For `COc1ccc(/C=C\c2cc(OC)c(OC)c(OC)c2)cc1NC(=O)[C@@H](N)CO` [OMBRABULIN], the solubility in data set [16] came out at 110 µg/mL (≈ 273 µM); in data set [15] it was 3300 µg/mL (≈ 8200 µM). Also, in [17], the IC50 stood at 27.2 nM.

Turning to `COc1ccc([C@H]2[C@H](c3ccc(N)cc3)C(=O)N2c2cc(OC)c(OC)c(OC)c2)cc1`, in data set [2], the half-life was more than 24 h.

For the molecule `COc1ccc([C@H]2[C@H](c3ccc(NC(=O)[C@@H](N)CO)cc3)C(=O)N2c2cc(OC)c(OC)c(OC)c2)cc1`, the half-maximal inhibitory concentration (IC50) in data set [1] was 860 nM.

For the molecule `COc1ccc([C@H]2[C@H](c3ccccc3)C(=O)N2c2cc(OC)c(OC)c(OC)c2)cc1NC(=O)[C@H](C)N`, in data set [1], the 50% inhibitory concentration (IC50) amounted to 760 nM. This molecule came in with a solubility at 24 h in data set [5] of 370 µg/mL (≈ 732 µM).

With `COc1ccc([C@H]2[C@H](c3ccccc3)C(=O)N2c2cc(OC)c(OC)c(OC)c2)cc1NC(=O)[C@@H](N)CO`, in [1], the IC50 came out at 780 nM. In data set [5], this molecule had a solubility at 24 h of 200 µg/mL (≈ 383 µM).

`COc1ccc([C@H]2[C@H](c3ccc(NC(=O)CN)cc3)C(=O)N2c2cc(OC)c(OC)c(OC)c2)cc1`: the half-maximal inhibitory concentration (IC50) in data set [1] was 91 nM. This molecule displayed a half-life in data set [2] of more than 24 h. Also, the concentration in solution in data set [5] (solubility at 24 h) was 60 µg/mL (≈ 122 µM).
